≈ marks a conversion by molar mass, not a printed value.
How the values were obtained:
[1] = Inhibition of Candida albicans 119 1,3-beta-D-glucan synthase subunit FKS1p T1921C mutant
Summary of the method: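 Product-entrapped glucan synthase from YPD-grown cells (37°C, early stationary phase) in a filtration polymerization assay with [3H]UDPG. Echinocandin serial dilutions were added, with 1% DMSO in controls for anidulafungin. Reactions were started with enzyme, run 60 min at 25°C and stopped on ice. IC50 came from a variable-slope sigmoidal fit, in triplicate.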

[2] = Inhibition of Candida albicans 5415 1,3-beta-D-glucan synthase subunit FKS1p T1933C mutant
Summary of the method: (§1)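 Enzyme is product-entrapped 1,3-β-D-glucan synthase, enriched from membranes of each strain grown at 37°C with shaking in YPD broth to early stationary phase. Filtration polymerization assay uses [3H]UDPG, started by adding enzyme and run 60 min at 25°C. Echinocandins are added as serial dilutions, with 1% DMSO controls for anidulafungin. IC50 is from a variable-slope sigmoidal fit; values are triplicate arithmetic means.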

[3] = Inhibition of Candida albicans 122 1,3-beta-D-glucan synthase subunit FKS1p C1946A mutant; summary of the method: as §1
Candida albicans [4] = experiment: Antimicrobial activity against Candida albicans 121 harboring FKS1 G4082A mutant gene and FKS1 hotspot2 R1361H mutant gene by M27-A3 method; assay type: functional
Summary of the method: (§2)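 Broth microdilution per CLSI M27-A3 in RPMI 1640, done in triplicate on three separate days. Each strain was tested with and without 50% human serum. C. krusei ATCC 6258 and C. parapsilosis ATCC 22019 served as QC strains. Arithmetic means are reported, and geometric means were used for comparison.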

Candida albicans [5] = experiment: Antimicrobial activity against Candida albicans 122 harboring FKS1 C1946A mutant gene and FKS1 hotspot1 P649H mutant gene by M27-A3 method in presence of 50% human serum; assay type: functional; summary of the method: as §2
Candida albicans [6] = experiment: Antimicrobial activity against Candida albicans A15 harboring FKS1 T1933Y mutant gene and FKS1 hotspot1 S645S/P mutant gene by M27-A3 method in presence of 50% human serum; assay type: functional; summary of the method: as §2
Candida albicans [7] = experiment: Activity at Candida albicans 177 1,3-beta-D-glucan synthase subunit FKS1p T1922C mutant
Summary of the method: (§3)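 Product-entrapped 1,3-β-D-glucan synthase from cells grown in YPD at 37°C to early stationary phase. Wells held 50 mM HEPES pH 7.5, 10% glycerol, 1.5 mg/ml BSA, 25 mM KF, 1 mM EDTA, 25 μM GTP-γ-S, 1 μg enzyme and [3H]UDPG (0.015–2 mM). Reactions ran 60 min at 25°C. Vmax and Km came from Lineweaver-Burke plots, in triplicate.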

[8] = Inhibition of Candida albicans 36082 1,3-beta-D-glucan synthase subunit FKS1p; summary of the method: as §1
Candida albicans [9] = experiment: Antimicrobial activity against Candida albicans 177 harboring FKS1 T1922C mutant gene and FKS1 hotspot1 F641S mutant gene by M27-A3 method; assay type: functional; summary of the method: as §2
[10] = Inhibition of Candida albicans 85 1,3-beta-D-glucan synthase subunit FKS1p C1934T mutant; summary of the method: as §1
Candida albicans [11] = experiment: Antimicrobial activity against Candida albicans 36082 by M27-A3 method in presence of 50% human serum; assay type: functional; summary of the method: as §2
Candida albicans [12] = experiment: Antimicrobial activity against Candida albicans A15-10 harboring FKS1 T1933C mutant gene and FKS1 hotspot1 S645P mutant by M27-A3 method in presence of 50% human serum; assay type: functional; summary of the method: as §2
Candida albicans [13] = experiment: Antimicrobial activity against Candida albicans 205 harboring FKS1 T1933C mutant gene and FKS1 hotspot1 S645P mutant gene by M27-A3 method; assay type: functional; summary of the method: as §2
Candida albicans [14] = experiment: Antimicrobial activity against Candida albicans A15 harboring FKS1 T1933Y mutant gene and FKS1 hotspot1 S645S/P mutant gene by M27-A3 method; assay type: functional; summary of the method: as §2
Candida albicans [15] = experiment: Antimicrobial activity against Candida albicans 85 harboring FKS1 C1934T mutant gene and FKS1 hotspot1 S645F mutant gene by M27-A3 method; assay type: functional; summary of the method: as §2
[16] = Inhibition of Candida albicans 205 1,3-beta-D-glucan synthase subunit FKS1p T1933C mutant; summary of the method: as §1
Candida albicans [17] = experiment: Antimicrobial activity against Candida albicans 1002 by M27-A3 method; assay type: functional
Summary of the method: (§4)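 Broth microdilution per CLSI M27-A3 in RPMI 1640, with and without 50% human serum, in triplicate. C. krusei ATCC 6258 and C. parapsilosis ATCC 22019 served as quality-control strains. MIC reported as arithmetic mean of three repetitions on separate days.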

Candida albicans [18] = experiment: Activity at Candida albicans 89 1,3-beta-D-glucan synthase subunit FKS1p C1934A mutant; summary of the method: as §3
Candida albicans SC5314 = experiment: Activity at Candida albicans SC5314 1,3-beta-D-glucan synthase subunit FKS1p
Summary of the method: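 Glucan synthase from cells grown at 37°C with vigorous shaking to early stationary phase in YPD. Membrane enzyme enriched by product entrapment. Serial echinocandin dilutions; ANF controls held 1% DMSO. Reaction started by adding enzyme, run 60 min at 25°C in a filtration polymerization assay, stopped on ice. IC50 from a variable-slope sigmoidal fit; means of three repetitions on separate days.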

Candida albicans [19] = experiment: Activity at Candida albicans 85 1,3-beta-D-glucan synthase subunit FKS1p C1934T mutant; summary of the method: as §3
Candida albicans [20] = experiment: Antimicrobial activity against Candida albicans 2762 harboring FKS1 T1922C mutant gene and FKS1 hotspot1 F641S mutant gene by M27-A3 method in presence of 50% human serum; assay type: functional; summary of the method: as §2
Candida albicans [21] = experiment: Activity at Candida albicans 119 1,3-beta-D-glucan synthase subunit FKS1p T1921C mutant; summary of the method: as §3
Candida albicans [22] = experiment: Antimicrobial activity against Candida albicans 2762 harboring FKS1 T1922C mutant gene and FKS1 hotspot1 F641S mutant gene by M27-A3 method; assay type: functional; summary of the method: as §2
[23] = Inhibition of Candida albicans 90028 1,3-beta-D-glucan synthase subunit FKS1p; summary of the method: as §1
Candida albicans [24] = experiment: Antimicrobial activity against Candida albicans 89 harboring FKS1 C1934A mutant gene and FKS1 hotspot1 S645Y mutant gene by M27-A3 method in presence of 50% human serum; assay type: functional; summary of the method: as §2
Candida albicans [25] = experiment: Antimicrobial activity against Candida albicans 3107 by M27-A3 method; assay type: functional; summary of the method: as §2
[26] = Inhibition of Candida albicans A15-10 1,3-beta-D-glucan synthase subunit FKS1p T1933C mutant; summary of the method: as §1
Candida albicans [27] = experiment: Antimicrobial activity against Candida albicans 90028 by M27-A3 method; assay type: functional; summary of the method: as §4
Candida albicans [28] = experiment: Antimicrobial activity against Candida albicans 90028 by M27-A3 method in presence of 50% human serum; assay type: functional; summary of the method: as §2
Candida albicans [29] = experiment: Antimicrobial activity against Candida albicans 90 harboring FKS1 G4082R mutant gene and FKS1 hotspot2 R1361R/H mutant gene by M27-A3 method in presence of 50% human serum; assay type: functional; summary of the method: as §2
[30] = Inhibition of Candida albicans 89 1,3-beta-D-glucan synthase subunit FKS1p C1934A mutant; summary of the method: as §1

Which IC50 [1] does the source give for `CC[C@H](C)C[C@H](C)CCCCCCCCC(=O)N[C@H]1C[C@@H](O)[C@@H](NCCN)NC(=O)[C@@H]2[C@@H](O)CCN2C(=O)[C@H]([C@H](O)CCN)NC(=O)[C@H]([C@H](O)[C@@H](O)c2ccc(O)cc2)NC(=O)[C@@H]2C[C@@H](O)CN2C(=O)[C@H]([C@@H](C)O)NC1=O` [CASPOFUNGIN] here?
Its IC50 is 10.03 ng/mL (≈ 0.00917 µM).

And the Ki [1]?
Its Ki is 4.92 ng/mL (≈ 0.0045 µM).

What about the IC50 [2] of the same compound?
Its IC50 is 698.1 ng/mL (≈ 0.639 µM).

What about the Ki [2] of the same compound?
The Ki was 2122.49 ng/mL (≈ 1.94 µM).

What about the IC50 [3] of the same compound?
Its IC50 is 82.66 ng/mL (≈ 0.0756 µM).

What about the Ki [3] of the same compound?
The Ki was 291.67 ng/mL (≈ 0.267 µM).

And the MIC (Candida albicans [4])?
The MIC was 2 µg/mL (≈ 1.83 µM).

What about the MIC (Candida albicans [5]) of the same compound?
Its MIC is 4 µg/mL.

And the MIC (Candida albicans [6])?
The MIC was 8 µg/mL.

What about the Km (Candida albicans [7]) of the same compound?
The Km was 50 µM.

What about the Vmax (Candida albicans [7]) of the same compound?
The Vmax was 4.4 nmol/min.

And the IC50 [8]?
Its IC50 is 0.9 ng/mL (≈ 0.000823 µM).

What about the Ki [8] of the same compound?
The Ki was 0.95 ng/mL (≈ 0.000869 µM).

And the MIC (Candida albicans [9])?
Its MIC is 4 µg/mL (≈ 3.66 µM).

And the IC50 [10]?
The IC50 was 459.1 ng/mL (≈ 0.42 µM).

And the Ki [10]?
Its Ki is 519.33 ng/mL (≈ 0.475 µM).

And the MIC (Candida albicans [11])?
The MIC was 0.25 µg/mL.

And the MIC (Candida albicans [12])?
Its MIC is 16 µg/mL.

What about the MIC (Candida albicans [13]) of the same compound?
Its MIC is 8 µg/mL (≈ 7.32 µM).

And the MIC (Candida albicans [14])?
The MIC was 4 µg/mL (≈ 3.66 µM).

What about the MIC (Candida albicans [15]) of the same compound?
Its MIC is 4 µg/mL (≈ 3.66 µM).

What about the IC50 [16] of the same compound?
The IC50 was 245.4 ng/mL (≈ 0.224 µM).

And the Ki [16]?
The Ki was 1480 ng/mL (≈ 1.35 µM).

What about the MIC (Candida albicans [17]) of the same compound?
The MIC was 0.33 µg/mL (≈ 0.302 µM).

What about the Km (Candida albicans [18]) of the same compound?
The Km was 61 µM.

What about the Vmax (Candida albicans [18]) of the same compound?
The Vmax was 2.51 nmol/min.

And the Km (Candida albicans SC5314)?
The Km was 125 µM.

And the Vmax (Candida albicans SC5314)?
Its Vmax is 6.72 nmol/min.

And the Km (Candida albicans [19])?
The Km was 25 µM.

And the Vmax (Candida albicans [19])?
Its Vmax is 1.83 nmol/min.

What about the MIC (Candida albicans [20]) of the same compound?
Its MIC is 8 µg/mL.

And the Km (Candida albicans [21])?
The Km was 54 µM.

What about the Vmax (Candida albicans [21]) of the same compound?
The Vmax was 2.54 nmol/min.

What about the MIC (Candida albicans [22]) of the same compound?
Its MIC is 3.33 µg/mL (≈ 3.05 µM).

What about the IC50 [23] of the same compound?
Its IC50 is 0.5 ng/mL (≈ 0.000457 µM).

And the Ki [23]?
Its Ki is 0.46 ng/mL (≈ 0.000421 µM).

What about the MIC (Candida albicans [24]) of the same compound?
Its MIC is 8 µg/mL.

And the MIC (Candida albicans [25])?
The MIC was 0.25 µg/mL (≈ 0.229 µM).

What about the IC50 [26] of the same compound?
The IC50 was 322.4 ng/mL (≈ 0.295 µM).

What about the Ki [26] of the same compound?
The Ki was 1358 ng/mL (≈ 1.24 µM).

What about the MIC (Candida albicans [27]) of the same compound?
Its MIC is 0.21 µg/mL (≈ 0.192 µM).

What about the MIC (Candida albicans [28]) of the same compound?
Its MIC is 0.25 µg/mL.

What about the MIC (Candida albicans [29]) of the same compound?
The MIC was 4 µg/mL.

What about the IC50 [30] of the same compound?
The IC50 was 2075 ng/mL (≈ 1.9 µM).

What about the Ki [30] of the same compound?
The Ki was 860 ng/mL (≈ 0.787 µM).
